Measurements published in publication PMC3836752 (Organic letters, 2013).

What was measured:
BamL [1] = target: T1, BamL (Bacillus velezensis, UniProt D3VMM1); assay: BamL methylation assay, ESI-MS endpoint / LC-MS; assay type: biochemical; conditions: for conversion into dimethylated product / dimethylation by BamL: condition A: 16 h endpoint assay, BamL in the presence of SAM, ESI-MS/HRMS and LC-MS
T1 sequence (D3VMM1 1-270): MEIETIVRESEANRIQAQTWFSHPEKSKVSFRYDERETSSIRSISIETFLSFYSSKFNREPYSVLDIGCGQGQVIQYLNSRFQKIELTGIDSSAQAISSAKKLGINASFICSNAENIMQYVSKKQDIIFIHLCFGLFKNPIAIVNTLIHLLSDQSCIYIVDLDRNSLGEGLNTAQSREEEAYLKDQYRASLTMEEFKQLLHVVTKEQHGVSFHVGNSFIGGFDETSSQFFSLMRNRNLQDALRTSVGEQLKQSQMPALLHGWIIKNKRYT
Procedure, shortened: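 Test compounds were incubated with BamL and scored as substrates by conversion of starting material. Two conditions were used: a standard assay, and a more stringent 1 h assay (condition B) with lower enzyme and substrate concentrations for finer resolution of substrate efficiency.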

BamL [2] = target: T1, BamL; assay: ITC binding assay with BamL; conditions: for Kd: BamL
Procedure, shortened: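 Test compounds were titrated with BamL by isothermal titration calorimetry. The binding isotherms were fitted to give Kd and thermodynamic binding parameters. The same titration was applied to a minimal arginine amide ligand.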

BamL [3] = target: T1, BamL; conditions: cited from earlier work; for processing by BamL: Arg-containing tetrapeptides as substrate mimics
Bacillus anthracis = conditions: against Bacillus anthracis; ref 1b; cited from earlier work

Row | Compound | conversion into dimethylated product (BamL [1]) | dimethylation by BamL (BamL [1]) | Kd (BamL [2]) [µM] | processing by BamL (BamL [3]) | further results
1 | C=CCOC(=O)c1csc([C@@H](N)CCCNC(=N)N)n1 [compound 2] | left detectable levels of unconverted starting material | dimethylated by BamL | 2.2 | – | increase in affinity for BamL versus 17 (2 vs. 17) (BamL [2]; addition of a single thiazole to Arg-NH2): two orders of magnitude
2 | CCOC(=O)c1csc(-c2nc(-c3csc([C@@H](N)CCCNC(=N)N)n3)oc2C)n1 [compound 3] | full conversion | dimethylated by BamL | 1.7 | – | processing by BamL compared to 2 (BamL [1]; 3 compared to 2, differences in affinity not solely responsible): enhanced processing; conversion into dimethylated product (reaction completeness) (BamL [1]; condition B: more stringent 1 h assay, lower concentrations of enzyme and substrate, ESI-MS): nearly complete; reaction efficiency with BamL (BamL [1]; three azole rings compared with one azole, conditions A and B): reaction efficiency increases substantially; affinity for BamL relative to monoazole 2 (BamL [2]): marginally higher affinity; thermodynamic origin of stronger interaction compared to 2 (BamL [2]; analysis of Gibbs free energy terms, 3 compared to 2): primarily entropically driven
3 | N=C(N)NCCC[C@H](N)C(N)=O [compound 17, Arg-NH2] | – | – | – | – | conversion to (CH3)2-Arg-NH2 by BamL (BamL [3]): inefficiently converted
4 | RAAA | – | – | – | unprocessed by BamL | –
5 | RGGG | – | – | – | unprocessed by BamL | –
6 | plantazolicin [PZN] | – | – | – | – | antibacterial action (Bacillus anthracis): highly discriminating antibacterial action against Bacillus anthracis
